From ChEMBL document CHEMBL1157699, “New small-size peptides possessing antifungal activity” (Bioorg Med Chem, 2010)
Residues, ends and D or L forms follow the SMILES beside them.

Key:
Cryptococcus neoformans [1] = test: Antifungal activity against Cryptococcus neoformans ATCC 32264 assessed as inhibition of fungal growth at 50 uM after 48 hrs by microbroth dilution method; assay type: functional; conditions: ATCC 32264, 48 h
Outline: (§1)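 Cryptococcus run by CLSI M-27 A2 microbroth dilution in RPMI-1640. Peptide was diluted from DMSO stock to final 200, 100, 50, 25, 12.5, 6.25 and 3.125 µM. Inoculum was 1–5 × 10^3 CFU/ml from 24 h, 35 °C Sabouraud-chloramphenicol slants. Incubation was 48 h at 35 °C, moist and dark. % inhibition was taken from OD405 against a DMSO-containing growth control. Amphotericin B served as the positive control; tests in duplicate.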

Candida albicans [2] = test: Antifungal activity against Candida albicans ATCC 10231 assessed as inhibition of fungal growth at 25 uM after 24 hrs by microbroth dilution method; assay type: functional; conditions: ATCC 10231, 24 h
Outline: (§2)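 CLSI M-27 A2 broth microdilution in RPMI-1640. Peptides were taken from DMSO stocks to final 200–3.125 µM (twofold series). Inoculum was 1–5 × 10^3 CFU/ml from 24 h Sabouraud-chloramphenicol slant cultures at 35 °C. Plates were incubated 24 h at 35 °C in a moist dark chamber. OD405 was read, and % inhibition was taken against a DMSO-matched growth control. Amphotericin B served as the positive control; duplicates.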

Cryptococcus neoformans [3] = test: Antifungal activity against Cryptococcus neoformans ATCC 32264 assessed as inhibition of fungal growth at 6.25 uM after 48 hrs by microbroth dilution method; assay type: functional; conditions: ATCC 32264, 48 h; outline: as §1
Cryptococcus neoformans [4] = test: Antifungal activity against Cryptococcus neoformans ATCC 32264 assessed as inhibition of fungal growth at 25 uM after 48 hrs by microbroth dilution method; assay type: functional; conditions: ATCC 32264, 48 h; outline: as §1
Cryptococcus neoformans [5] = test: Antifungal activity against Cryptococcus neoformans ATCC 32264 assessed as inhibition of fungal growth at 100 uM after 48 hrs by microbroth dilution method; assay type: functional; conditions: ATCC 32264, 48 h; outline: as §1
Candida albicans [6] = test: Antifungal activity against Candida albicans ATCC 10231 assessed as inhibition of fungal growth at 50 uM after 24 hrs by microbroth dilution method; assay type: functional; conditions: ATCC 10231, 24 h; outline: as §2
Candida albicans [7] = test: Antifungal activity against Candida albicans ATCC 10231 assessed as inhibition of fungal growth at 200 uM after 24 hrs by microbroth dilution method; assay type: functional; conditions: ATCC 10231, 24 h; outline: as §2
Cryptococcus neoformans [8] = test: Antifungal activity against Cryptococcus neoformans ATCC 32264 assessed as inhibition of fungal growth at 200 uM after 48 hrs by microbroth dilution method; assay type: functional; conditions: ATCC 32264, 48 h; outline: as §1
Cryptococcus neoformans [9] = test: Antifungal activity against Cryptococcus neoformans ATCC 32264 assessed as inhibition of fungal growth at 12.5 uM after 48 hrs by microbroth dilution method; assay type: functional; conditions: ATCC 32264, 48 h; outline: as §1
Candida albicans [10] = test: Antifungal activity against Candida albicans ATCC 10231 assessed as inhibition of fungal growth at 100 uM after 24 hrs by microbroth dilution method; assay type: functional; conditions: ATCC 10231, 24 h; outline: as §2
Candida albicans [11] = test: Antifungal activity against Candida albicans ATCC 10231 assessed as inhibition of fungal growth at 12.5 uM after 24 hrs by microbroth dilution method; assay type: functional; conditions: ATCC 10231, 24 h; outline: as §2
Cryptococcus neoformans [12] = test: Antifungal activity against Cryptococcus neoformans ATCC 32264 assessed as inhibition of fungal growth at 3.125 uM after 48 hrs by microbroth dilution method; assay type: functional; conditions: ATCC 32264, 48 h; outline: as §1
[13] = Toxicity in Poecilia reticulata assessed as mortality at 16.4 ug/ml after 24 hrs; assay type: organism-based; conditions: in vivo, read-out: Activity
Outline: (§3)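 Acute toxicity in guppy (P. reticulata): 10 fish per concentration held in jars with the test solution for 96 h. Peptide added from aqueous stock diluted in DMSO to the final concentration. Dead fish counted and removed every 24 h, and condition noted. Percent mortality recorded at 96 h. Two experiments, each in triplicate.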

Cryptococcus neoformans [14] = test: Antifungal activity against Cryptococcus neoformans ATCC 32264 assessed as inhibition of fungal growth after 48 hrs by microbroth dilution method; assay type: functional; conditions: ATCC 32264, 48 h; for MIC: read-out: MIC100; outline: as §1
[15] = Toxicity in Poecilia reticulata assessed as mortality at 16.4 ug/ml after 48 hrs; assay type: organism-based; conditions: in vivo, read-out: Activity; outline: as §3
Candida albicans [16] = test: Antifungal activity against Candida albicans ATCC 10231 assessed as inhibition of fungal growth after 24 hrs by microbroth dilution method; assay type: functional; conditions: ATCC 10231, 24 h; for MIC: read-out: MIC100; outline: as §2
[17] = Toxicity in Poecilia reticulata assessed as mortality at 16.4 ug/ml after 72 hrs; assay type: organism-based; conditions: in vivo, read-out: Activity; outline: as §3
[18] = Toxicity in Poecilia reticulata assessed as mortality at 16.4 ug/ml after 96 hrs; assay type: organism-based; conditions: in vivo, read-out: Activity; outline: as §3
[19] = Toxicity in Poecilia reticulata assessed as mortality at 22.8 ug/ml after 48 hrs; assay type: organism-based; conditions: in vivo, read-out: Activity; outline: as §3
[20] = Toxicity in Poecilia reticulata assessed as mortality at 22.8 ug/ml after 96 hrs; assay type: organism-based; conditions: in vivo, read-out: Activity; outline: as §3
[21] = Toxicity in Poecilia reticulata assessed as mortality at 22.8 ug/ml after 24 hrs; assay type: organism-based; conditions: in vivo, read-out: Activity; outline: as §3
[22] = Toxicity in Poecilia reticulata assessed as mortality at 22.8 ug/ml after 72 hrs; assay type: organism-based; conditions: in vivo, read-out: Activity; outline: as §3

Compound	inhibition at 50 µM (Cryptococcus neoformans [1]) [%]	inhibition at 25 µM (Candida albicans [2]) [%]	inhibition at 6.25 µM (Cryptococcus neoformans [3]) [%]	inhibition at 25 µM (Cryptococcus neoformans [4]) [%]	inhibition at 100 µM (Cryptococcus neoformans [5]) [%]	inhibition at 50 µM (Candida albicans [6]) [%]	inhibition at 200 µM (Candida albicans [7]) [%]	inhibition at 200 µM (Cryptococcus neoformans [8]) [%]	inhibition at 12.5 µM (Cryptococcus neoformans [9]) [%]	inhibition at 100 µM (Candida albicans [10]) [%]	inhibition at 12.5 µM (Candida albicans [11]) [%]	inhibition at 3.125 µM (Cryptococcus neoformans [12]) [%]	also measured
C[C@@H]1[C@H](O)[C@@H](C)/C=C/C=C/C=C/C=C/C=C/C=C/C=C/[C@H](O[C@@H]2O[C@H](C)[C@@H](O)[C@H](N)[C@@H]2O)C[C@@H]2O[C@](O)(C[C@@H](O)C[C@@H](O)[C@H](O)CC[C@@H](O)C[C@@H](O)CC(=O)O[C@H]1C)C[C@H](O)[C@H]2C(=O)O [AMPHOTERICIN B]	100	100	100	100	100	100	100	100	100	100	100	100	–
CC[C@H](C)[C@H](NC(=O)[C@H](C)NC(=O)[C@@H](N)CCCNC(=N)N)C(=O)N[C@@H](CCCCN)C(N)=O (H-RAIK-NH2)	0	–	0	0	29.1	–	–	34.6	0	–	–	0	–
C[C@H](NC(=O)[C@H](C)NC(=O)[C@@H](N)CCCNC(=N)N)C(=O)N[C@@H](CCCCN)C(N)=O (H-RAAK-NH2)	67.5	–	14.1	39.1	69.7	–	–	78.6	26.3	–	–	0	–
H-RQIRRWWQW-NH2	100	50.7	–	100	100	100	100	100	83.3	100	19.1	–	mortality at 24 h, 16.4 ug/ml [13]: 0%; MIC50 (Cryptococcus neoformans [14]): ≤ 12.5 µM; MIC80 (Cryptococcus neoformans [14]): ≤ 12.5 µM; MIC (Cryptococcus neoformans [14]): 25 µM; mortality at 48 h, 16.4 ug/ml [15]: 0%; MIC50 (Candida albicans [16]): ≤ 25 µM; MIC (Candida albicans [16]): 50 µM; mortality at 72 h, 16.4 ug/ml [17]: 0%; mortality at 96 h, 16.4 ug/ml [18]: 0%
C[C@H](N)C(=O)N[C@@H](C)C(=O)N[C@@H](C)C(=O)N[C@@H](CCCCN)C(N)=O (H-AAAK-NH2)	57.9	–	0	43	62	–	–	70.6	31.1	–	–	0	–
CC[C@H](C)[C@H](NC(=O)[C@H](CCC(N)=O)NC(=O)[C@@H](N)CCCCN)C(=O)N[C@@H](CCCCN)C(N)=O (H-KQIK-NH2)	0	–	0	0	0	–	–	3.72	0	–	–	0	–
H-RQWKKWWQWRR-NH2	100	67.9	–	100	100	100	100	100	66.2	100	35.7	–	mortality at 48 h, 22.8 ug/ml [19]: 0%; MIC50 (Cryptococcus neoformans [14]): ≤ 12.5 µM; MIC (Cryptococcus neoformans [14]): 25 µM; mortality at 96 h, 22.8 ug/ml [20]: 0%; MIC50 (Candida albicans [16]): ≤ 25 µM; MIC (Candida albicans [16]): 50 µM; mortality at 24 h, 22.8 ug/ml [21]: 0%; mortality at 72 h, 22.8 ug/ml [22]: 0%
CC[C@H](C)[C@H](NC(=O)[C@@H](NC(=O)[C@@H](N)CCCNC(=N)N)[C@@H](C)CC)C(=O)N[C@@H](CCCCN)C(N)=O (H-RIIK-NH2)	11.5	–	14.5	20.9	39.7	–	–	42	12.6	–	–	8.74	–
